The source made the active and inactive calls. No cut-off for these calls is given here.
Tests used:
[1] = system: Mus musculus; experiment: Change in plasma glucose in diet-induced obese mice over 30 days at 100 mg/kg ip; assay type: functional, organism-based; set-up: dose 100 mg/kg; settings: C57BL/6
[2] = system: Mus musculus; experiment: Change in plasma NEFA (non-esterified fatty acids) in diet-induced obese mice over 30 days at 100 mg/kg ip; assay type: functional, organism-based; set-up: dose 100 mg/kg; settings: C57BL/6
[3] = system: Mus musculus; experiment: Change in total plasma cholesterol in diet-induced obese mice over 30 days at 100 mg/kg ip; assay type: functional, organism-based; set-up: dose 100 mg/kg; settings: C57BL/6
[4] = system: Mus musculus; experiment: Change in plasma leptin in diet-induced obese mice over 30 days at 100 mg/kg ip; assay type: functional, organism-based; set-up: dose 100 mg/kg; settings: C57BL/6
[5] = system: Mus musculus; experiment: Change in plasma triglycerides in diet-induced obese mice over 30 days at 100 mg/kg ip; assay type: functional, organism-based; set-up: dose 100 mg/kg; settings: C57BL/6
[6] = system: Mus musculus; experiment: Change in plasma IL-6 in diet-induced obese mice over 30 days at 100 mg/kg ip; assay type: functional, organism-based; set-up: dose 100 mg/kg; settings: C57BL/6
[7] = system: Mus musculus; experiment: Change in plasma insulin in diet-induced obese mice over 30 days at 100 mg/kg ip; assay type: functional, organism-based; set-up: dose 100 mg/kg; settings: C57BL/6
[8] = Toxicity in CL57BL6 mice after 7 days treatment at 100 mg/kg b.i.d in hematology screen; assay type: organism-based, C57BL/6; set-up: dose 100 mg/kg; settings: mouse, in vivo, 168 h
Procedure, shortened: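 Vehicle-controlled C57Bl6 mice dosed chronically at 100 mg/kg b.i.d. for 7 days. Complete blood count: WBC, neutrophil, lymphocyte, monocyte, eosinophil and basophil counts and percentages; RBC, Hb, HCT, MCV, MCH, MCHC, RDW, platelet count and MPV. Mean ± s.e.m., n=6.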

[9] = Brain concentration after 2 hours at 10mg/kg ip dose (10mg/ml suspension in 10%DMSO/10%Tween80); assay type: ADME, organism-based; settings: mouse, read-out: Conc_brain
Procedure, shortened: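 Mice given a single 10mg/kg i.p. dose as a 10mg/ml suspension in 10/10/80 DMSO/Tween80/water. Brain levels (μM) measured at 2h and 8h post injection, with plasma sampled at 1, 2, 4 and 8h. Mean ± s.e.m., n=3.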

[10] = Decrease in wheel-running behavior in mice in constant darkness; assay type: functional; settings: Mus musculus
[11] = target: T1, Nuclear receptor subfamily 1 group D member 1 (Homo sapiens, UniProt P20393); experiment: REV-ERB-alpha mediated transcriptional suppression at Bmal1 promoter in HEK293 cell reporter assay; assay type: functional, cell-based
T1 sequence (P20393 whole entry): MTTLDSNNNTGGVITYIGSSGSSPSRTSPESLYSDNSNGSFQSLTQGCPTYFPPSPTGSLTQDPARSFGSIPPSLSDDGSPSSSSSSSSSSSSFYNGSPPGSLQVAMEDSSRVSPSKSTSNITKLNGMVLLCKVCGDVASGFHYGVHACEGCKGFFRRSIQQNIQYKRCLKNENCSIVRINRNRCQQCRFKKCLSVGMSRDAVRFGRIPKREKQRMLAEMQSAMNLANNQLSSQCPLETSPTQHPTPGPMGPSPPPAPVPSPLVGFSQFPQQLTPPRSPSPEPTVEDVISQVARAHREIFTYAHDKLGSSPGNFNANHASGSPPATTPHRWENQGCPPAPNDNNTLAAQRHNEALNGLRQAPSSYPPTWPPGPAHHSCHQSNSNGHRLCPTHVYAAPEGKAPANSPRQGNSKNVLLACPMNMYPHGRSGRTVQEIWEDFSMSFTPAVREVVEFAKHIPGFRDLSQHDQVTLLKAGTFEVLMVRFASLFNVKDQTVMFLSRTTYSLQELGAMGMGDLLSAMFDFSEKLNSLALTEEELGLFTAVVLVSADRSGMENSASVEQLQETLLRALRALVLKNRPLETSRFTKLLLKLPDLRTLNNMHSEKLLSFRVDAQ

[12] = Decrease in Srebf1 gene expression; assay type: functional; settings: Mus musculus, Liver
[13] = system: Fibroblast; experiment: Inhibition of circadian oscillations in fibroblasts from Per2-luc transgenic mice; assay type: functional, cell-based; settings: Mus musculus
Procedure, shortened: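 Fibroblasts (MEFs) were isolated from Per2^luc transgenic mice and treated with 5 μM compound. Circadian oscillation amplitude was followed by continuous bioluminescence recording in two independent experiments.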

[14] = target: T1, Nuclear receptor subfamily 1 group D member 1; experiment: Increased REV-ERB-alpha LBD dependent repressor activity in HEK293 cell reporter assay; assay type: cell-based; settings: read-out: IC50
[15] = Plasma concentration after 2 hours at 10mg/kg ip dose (10mg/ml suspension in 10%DMSO/10%Tween80); assay type: ADME, organism-based; settings: mouse, read-out: Conc_plasma
Procedure, shortened: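 Mice received a single 10 mg/kg i.p. dose as a 10 mg/ml suspension in DMSO/Tween80/water (10/10/80). Plasma was sampled at 1, 2, 4 and 8 h post-injection and drug concentration reported in μM. Mean ± s.e.m., n=3.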

[16] = species on record: Mus musculus; experiment: Inhibition of circadian oscillations in SCN explants from Per2-luc transgenic mouse; assay type: functional, tissue-based

SMILES	Plasma glucose [1]	Plasma NEFA [2]	Plasma cholesterol [3]	Plasma leptin [4]	Plasma triglyceride [5]	Plasma IL-6 [6]	Plasma insulin [7]	Toxicity [8]	concentration at 2 h [9]	ED50 [10]	IC50 [11]	ED50 [12]	Reduced_circadian_oscillation [13]	IC50 [14]	concentration at 2 h [15]	Reduced_circadian_oscillation [16]
CCOC(=O)N1CCC(CN(Cc2ccc(Cl)cc2)Cc2ccc([N+](=O)[O-])s2)C1 (stereo unspecified) [SR9009]	-19%	-23%	-47%	-80%	-12%	-72%	-35%	–	–	–	–	–	–	–	–	–
CCCCCNC(=O)N1CCC(CN(Cc2ccc(Cl)cc2)Cc2ccc([N+](=O)[O-])s2)C1 (stereo unspecified) [SR9011]	–	–	–	–	–	–	–	Not Toxic	240 nM	56 mg/kg	620 nM (agonist)	67 mg/kg	Active	790 nM (agonist)	530 nM	Active

From ChEMBL document CHEMBL1961794, “Regulation of circadian behaviour and metabolism by synthetic REV-ERB agonists” (Nature, 2012)
